Data: ChEMBL document CHEMBL4261490, “Exploring the links between peptoid antibacterial activity and toxicity” (Medchemcomm, 2017)
In brackets after ≈: the same amount, converted by molar mass. Square brackets hold non-standard residues; d marks the D form. Peptide text beside a SMILES is read from it. Gly(N-2-aminoethyl) = NCCNCC(=O)O; Nspe = C[C@H](NCC(=O)O)c1ccccc1; Nphe = O=C(O)CNCc1ccccc1; Nlys = NCCCCNCC(=O)O

Assays:
[1] = Selectivity index, ratio of ED50 for human HepG2 cells to MIC for Pseudomonas aeruginosa PAO1 ATCC 15692; type: toxicity; settings: read-out: Selectivity Index
[2] = Selectivity index, ratio of ED50 for human HepG2 cells to MIC for Staphylococcus epidermidis clinical isolate; type: toxicity; settings: read-out: Selectivity Index
[3] = Selectivity index, ratio of ED50 for human HaCaT cells to MIC for Staphylococcus epidermidis clinical isolate; type: toxicity; settings: read-out: Selectivity Index
Escherichia coli = assay: Antibacterial activity against Escherichia coli K-12 W3110 ATCC 27325 incubated for 16 hrs under shaking condition; type: functional; settings: K-12 substr. W3110 ATCC 27325, 16 h
Method in brief: (§1)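 Broth microdilution (Andrews method) in Iso-sensitest broth. Overnight cultures are adjusted to A650 0.07 (0.5 McFarland) and diluted ten-fold. Compounds come from 5 mM DMSO stocks, 2-fold serially diluted, final 2–100 μM in a 1:1 inoculum:compound mix. Incubation is 37 °C for 16 h with shaking. MIC is the lowest concentration giving complete growth inhibition, read by absorbance; triplicate.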

[4] = Cytotoxicity against human HaCaT cells assessed as reduction in cell viability pretreated for 1 hr followed by DMEM addition measured after 24 hrs by alamar blue assay; type: cell-based; settings: read-out: ED50
Method in brief: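 HaCaT keratinocytes are grown in DMEM high glucose with 10% FBS and 1% P/S and seeded at 2x10^4 cells/well 24 h before treatment. Compound dilution series run 2–100 µM (5 mM DMSO stocks) in 50 µL for 1 h, then medium is added for 24 h at 37 °C, 5% CO2. alamarBlue is read after 1 h (Ex 540/Em 620). Triplicate, ≥2 occasions; ED50 from dose-response; amphotericin B positive control.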

[5] = Selectivity index, ratio of ED50 for human HaCaT cells to MIC for Escherichia coli K-12 W3110 ATCC 27325; type: toxicity; settings: read-out: Selectivity Index
[6] = Selectivity index, ratio of ED50 for human HaCaT cells to MIC for Staphylococcus aureus 3R7089 strain Oxford/ATCC 9144; type: toxicity; settings: read-out: Selectivity Index
[7] = test system: Staphylococcus epidermidis; assay: Antibacterial activity against Staphylococcus epidermidis clinical isolate incubated for 16 hrs under shaking condition; type: functional; method in brief: as §1
[8] = Selectivity index, ratio of ED50 for human HepG2 cells to MIC for Staphylococcus aureus 3R7089 strain Oxford/ATCC 9144; type: toxicity; settings: read-out: Selectivity Index
[9] = Selectivity index, ratio of ED50 for human HaCaT cells to MIC for Pseudomonas aeruginosa PAO1 ATCC 15692; type: toxicity; settings: read-out: Selectivity Index
Staphylococcus aureus = assay: Antibacterial activity against Staphylococcus aureus 3R7089 strain Oxford/ATCC 9144 incubated for 16 hrs under shaking condition; type: functional; settings: 3R7089 strain Oxford/ATCC 9144, 16 h; method in brief: as §1
[10] = Selectivity index, ratio of ED50 for human HepG2 cells to MIC for Escherichia coli K-12 W3110 ATCC 27325; type: toxicity; settings: read-out: Selectivity Index
[11] = Cytotoxicity against human HepG2 cells assessed as reduction in cell viability pretreated for 1 hr followed by DMEM addition measured after 24 hrs by alamar blue assay; type: cell-based; settings: read-out: ED50
Method in brief: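 HepG2 cells are kept in DMEM high glucose with 10% heat-inactivated FBS and 1% P/S at 37 °C, 5% CO2, and seeded at 2x10^4 cells/well one day ahead. They are exposed to compounds (100 to 3 µM, from 5 mM DMSO stocks) in 50 µL for 1 h. Medium is then added and cells incubated 24 h. alamarBlue is read after 2 h (Ex 560/Em 600). Triplicate on ≥2 occasions; ED50 from dose-response; DMSO negative control.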

Pseudomonas aeruginosa = assay: Antibacterial activity against Pseudomonas aeruginosa PAO1 ATCC 15692 incubated for 16 hrs under shaking condition; type: functional; settings: PAO1 ATCC 15692, 16 h; method in brief: as §1
[12] = Cytotoxicity against mouse NIH/3T3 cells by MTS assay; type: cell-based, NIH3T3; settings: read-out: ID50 (the source's name)
[13] = Hemolytic activity against human erythrocytes measured after 1 hr; type: ADME, cell-based, Erythrocyte; settings: read-out: HD50

C[C@@H](c1ccccc1)N(CC(N)=O)C(=O)CN(C(=O)CN(CCN)C(=O)CN(C(=O)CN(C(=O)CNCCN)[C@@H](C)c1ccccc1)[C@@H](C)c1ccccc1)[C@@H](C)c1ccccc1
selectivity ratio [1]: 1 | selectivity ratio [2]: 1 | selectivity ratio [3]: 1 | MIC (Escherichia coli): > 100 µM | CC50 at 24 h [4]: > 100 µM | selectivity ratio [5]: 1 | selectivity ratio [6]: 1 | MIC [7]: > 100 µM | selectivity ratio [8]: 1 | selectivity ratio [9]: 1 | MIC (Staphylococcus aureus): > 100 µM | selectivity ratio [10]: 1 | CC50 at 24 h [11]: > 100 µM | MIC (Pseudomonas aeruginosa): > 100 µM

NCCNCC(=O)N(CC(=O)N(CC(=O)N(CCN)CC(=O)N(CC(=O)N(CC(N)=O)Cc1ccccc1)Cc1ccccc1)Cc1ccccc1)Cc1ccccc1 (H-[Gly(N-2-aminoethyl)][Nphe][Nphe][Gly(N-2-aminoethyl)][Nphe][Nphe]-NH2)
selectivity ratio [1]: 1 | selectivity ratio [2]: 1 | selectivity ratio [3]: 1 | MIC (Escherichia coli): > 100 µM | CC50 at 24 h [4]: > 100 µM | selectivity ratio [5]: 1 | selectivity ratio [6]: 1 | MIC [7]: > 100 µM | selectivity ratio [8]: 1 | selectivity ratio [9]: 1 | MIC (Staphylococcus aureus): > 100 µM | selectivity ratio [10]: 1 | CC50 at 24 h [11]: > 100 µM | MIC (Pseudomonas aeruginosa): > 100 µM

C[C@@H](c1ccccc1)N(CC(N)=O)C(=O)CN(C(=O)CN(CCCCN)C(=O)CN(C(=O)CN(C(=O)CN(CCCCN)C(=O)CN(C(=O)CN(C(=O)CN(CCCCN)C(=O)CN(C(=O)CN(C(=O)CNCCCCN)[C@@H](C)c1ccccc1)[C@@H](C)c1ccccc1)[C@@H](C)c1ccccc1)[C@@H](C)c1ccccc1)[C@@H](C)c1ccccc1)[C@@H](C)c1ccccc1)[C@@H](C)c1ccccc1 (H-[Nlys][Nspe][Nspe][Nlys][Nspe][Nspe][Nlys][Nspe][Nspe][Nlys][Nspe][Nspe]-NH2)
CC50 [12]: 5.1 µM | selectivity ratio [6]: 10 | selectivity ratio [8]: 15 | HC50 at 1 h [13]: 100 µM

N=C(N)NCCCCNCC(=O)N(CC(=O)N(CC(=O)N(CCCCNC(=N)N)CC(=O)N(CC(=O)N(CC(=O)N(CCCCNC(=N)N)CC(=O)N(CC(=O)N(CC(=O)N(CCCCNC(=N)N)CC(=O)N(CC(=O)N(CC(N)=O)Cc1cccc(F)c1)Cc1cccc(F)c1)Cc1cccc(F)c1)Cc1cccc(F)c1)Cc1cccc(F)c1)Cc1cccc(F)c1)Cc1cccc(F)c1)Cc1cccc(F)c1
selectivity ratio [1]: 2 | selectivity ratio [2]: 11 | selectivity ratio [3]: 14 | MIC (Escherichia coli): 13 µM (≈ 26.3 µg/mL) | CC50 at 24 h [4]: 28 µM | selectivity ratio [5]: 2 | selectivity ratio [6]: 14 | MIC [7]: 2 µM (≈ 4.04 µg/mL) | selectivity ratio [8]: 11 | selectivity ratio [9]: 2 | MIC (Staphylococcus aureus): 2 µM (≈ 4.04 µg/mL) | selectivity ratio [10]: 2 | CC50 at 24 h [11]: 21 µM | MIC (Pseudomonas aeruginosa): 13 µM (≈ 26.3 µg/mL)

NCCCCNCC(=O)N(CC(=O)N(CC(=O)N(CCCCN)CC(=O)N(CC(=O)N(CC(N)=O)Cc1ccccc1)Cc1ccccc1)Cc1ccccc1)Cc1ccccc1 (H-[Nlys][Nphe][Nphe][Nlys][Nphe][Nphe]-NH2)
selectivity ratio [1]: 1 | selectivity ratio [2]: 1 | selectivity ratio [3]: 1 | MIC (Escherichia coli): > 100 µM | CC50 at 24 h [4]: > 100 µM | selectivity ratio [5]: 1 | selectivity ratio [6]: 1 | MIC [7]: > 100 µM | selectivity ratio [8]: 1 | selectivity ratio [9]: 1 | MIC (Staphylococcus aureus): > 100 µM | selectivity ratio [10]: 1 | CC50 at 24 h [11]: > 100 µM | MIC (Pseudomonas aeruginosa): > 100 µM
